Assay results: ChEMBL document CHEMBL5042480, “3CL Protease Inhibitors with an Electrophilic Arylketone Moiety as Anti-SARS-CoV-2 Agents” (J Med Chem, 2022)
Calls of active or inactive are those of the source. The calls are words filed in the database; no cut-off is given here.

Experiments:
[1] = Drug metabolism in rat hepatocytes assessed as CYP450-catalysed oxidative pathway mediated metabolite formation at 10 uM incubated upto 2 hrs by LC/UV/MS analysis; assay type: ADME, cell-based, Hepatocyte
Method in brief: (§1)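 Hepatocytes were suspended at 6 × 10^5 viable cells/mL in KHB buffer and given compound at 10 μM. Incubation was 0 and 2 h at 37 °C under 5% CO2, stopped with acetonitrile. After centrifugation, supernatant metabolites were analysed by LC/UV/MS.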

[2] = Tmax in overnight-fasted Wistar rat at 0.5 mg/kg, po measured upto 7 hrs by quadrupole mass spectrometry coupled UFLC analysis; assay type: ADME, organism-based; conditions: in vivo
Method in brief: (§2)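 Conscious, freely moving male Wistar rats received compound in saline at 4 mL/kg, either i.v. via jugular vein at 0.1 mg/kg or by oral gavage at 0.5 mg/kg. Cannula blood was sampled up to 7 h and plasma measured by LC-MS/MS. Analysis was noncompartmental (trapezoidal AUC); Cmax and tmax were taken as observed, and t1/2 from log-linear terminal regression over at least 3 points. Mean ± SD, n = 5.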

[3] = MRT (total) in overnight-fasted Wistar rat at 0.5 mg/kg, po measured upto 7 hrs by quadrupole mass spectrometry coupled UFLC analysis; assay type: ADME, organism-based; conditions: in vivo; method in brief: as §2
SARS-CoV-2 [4] = assay: Antiviral activity against SARS coronavirus 2 infected in African green monkey Vero cells assessed as blockade of viral proliferation at 25 uM incubated for 48 hrs by cytopathic effect assay; assay type: functional, organism-based; conditions: Severe acute respiratory syndrome coronavirus 2
[5] = Total clearance in overnight-fasted Wistar rat at 0.1 mg/kg, iv measured upto 7 hrs by quadrupole mass spectrometry coupled UFLC analysis; assay type: ADME, organism-based; conditions: in vivo; method in brief: as §2
[6] = AUC (0 to 7 hrs) in overnight-fasted Wistar rat at 0.5 mg/kg, po measured upto 7 hrs by quadrupole mass spectrometry coupled UFLC analysis; assay type: ADME, organism-based; parameters: route oral, dose 0.5 mg/kg, time <=7; conditions: in vivo
Method in brief: (§3)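 Male Wistar rats, conscious and unrestrained, were given the compound in saline at 4 mL/kg, either as an i.v. bolus via the left jugular vein or by oral gavage. Heparinized blood was drawn from a cannula at set times up to 7 h and the plasma analysed by LC-MS/MS. AUC0–7 and AUC0–∞ came from noncompartmental trapezoidal analysis; mean ± SD, n = 5.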

[7] = molecular target: Voltage-gated inwardly rectifying potassium channel KCNH2 (Homo sapiens, UniProt Q12809); assay: Inhibition of hERG expressed in CHO cells at > 100 uM by whole-cell patch-clamp voltage-clamp method; assay type: toxicity, cell-based
Method in brief: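 hERG tail current was recorded by automated whole-cell patch clamp in CHO cells stably expressing hERG at room temperature. The pulse was +40 mV for 500 ms, then a ramp to −80 mV, repeated every 5 s. Compound was applied cumulatively at 5 min intervals. Verapamil served as positive control and DMSO as vehicle.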

Cytochrome P450 1A2 = molecular target: T1, Cytochrome P450 1A2 (Homo sapiens, UniProt P05177); assay: Inhibition of CYP1A2 in human liver microsome at 10 uM; assay type: toxicity; conditions: microsomes
T1 sequence (P05177 whole entry): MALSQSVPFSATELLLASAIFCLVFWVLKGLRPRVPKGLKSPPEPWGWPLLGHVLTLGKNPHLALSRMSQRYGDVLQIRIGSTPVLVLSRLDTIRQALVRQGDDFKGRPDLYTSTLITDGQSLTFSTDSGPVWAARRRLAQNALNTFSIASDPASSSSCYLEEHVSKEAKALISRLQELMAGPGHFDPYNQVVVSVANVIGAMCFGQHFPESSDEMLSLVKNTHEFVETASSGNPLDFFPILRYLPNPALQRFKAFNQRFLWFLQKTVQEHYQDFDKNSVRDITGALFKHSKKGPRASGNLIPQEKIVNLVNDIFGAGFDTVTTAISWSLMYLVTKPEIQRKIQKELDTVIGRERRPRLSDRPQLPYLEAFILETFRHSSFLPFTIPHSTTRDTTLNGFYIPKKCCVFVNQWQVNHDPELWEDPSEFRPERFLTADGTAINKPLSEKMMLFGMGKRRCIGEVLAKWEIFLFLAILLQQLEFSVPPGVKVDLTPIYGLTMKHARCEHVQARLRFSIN
Method in brief: (§4)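 Human liver microsomes (0.1 mg protein/mL) were mixed with compound at 10 μM and probe substrates in phosphate buffer pH 7.4: tacrine (CYP1A2), paclitaxel (2C8), tolbutamide (2C9), dextromethorphan (2D6) and midazolam (3A4). Reactions were started with an NADPH-generating system, run 10 min at 37 °C and stopped with acetonitrile. Metabolites were measured by LC/MS/MS and activity expressed as % remaining versus the no-inhibitor control.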

[8] = Protein binding in human plasma incubated for 6 hrs by quadrupole mass spectrometry coupled UFLC analysis; assay type: ADME, cell-free; conditions: read-out: PPB
Cytochrome P450 2C9 = Cytochrome P450 2C9 (Homo sapiens, UniProt P11712); assay: Inhibition of CYP2C9 in human liver microsome at 10 uM; assay type: toxicity; conditions: microsomes; method in brief: as §4
[9] = Inhibition of recombinant C-terminal His-tagged SARS coronavirus 1 3CL protease using Boc-Abu-Tle-Leu-Gln-AMC as substrate incubated for 5 mins by Cheng-Prusoff equation analysis; parameters: species or system Severe acute respiratory syndrome-related coronavirus
[10] = Drug metabolism in human hepatocytes assessed as amide hydrolysis mediated HC-6 metabolite formation at 10 uM incubated upto 2 hrs by LC/UV/MS analysis; assay type: ADME, cell-based, Hepatocyte; method in brief: as §1
[11] = Drug metabolism in rat hepatocytes assessed as amide hydrolysis mediated HC-5 metabolite formation at 10 uM incubated upto 2 hrs by LC/UV/MS analysis; assay type: ADME, cell-based, Hepatocyte; method in brief: as §1
SARS-CoV-2 [12] = assay: Antiviral activity against SARS coronavirus 2 infected in African green monkey VeroE6/TMPRSS2 cells upto 10 uM in presence of MDR-1 inhibitor CP-100356 measured after 24 hrs post-infection by qRT-PCR analysis; assay type: functional, organism-based; conditions: Severe acute respiratory syndrome coronavirus 2; Vero; dose microM <=10, time 24.0 hrs
[13] = Cmax in overnight-fasted Wistar rat at 0.5 mg/kg, po measured upto 7 hrs by quadrupole mass spectrometry coupled UFLC analysis; assay type: ADME, organism-based; parameters: route oral, dose 0.5 mg/kg, time <=7; conditions: in vivo; method in brief: as §2
[14] = Stability in rat plasma assessed as compound degradation incubated for 6 hrs by quadrupole mass spectrometry coupled UFLC analysis; assay type: ADME, cell-free
Method in brief: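 Compound at 1 μM was incubated in rat plasma at 37 °C for 0, 1, 2 and 6 h. Remaining concentration was measured by LC/MS/MS.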

[15] = AUC (0 to infinity) in overnight-fasted Wistar rat at 0.5 mg/kg, po measured upto 7 hrs by quadrupole mass spectrometry coupled UFLC analysis; assay type: ADME, organism-based; parameters: route oral, dose 0.5 mg/kg, time <=7; conditions: in vivo; method in brief: as §3
[16] = Drug metabolism in rat hepatocytes assessed as amide hydrolysis mediated HC-6 metabolite formation at 10 uM incubated upto 2 hrs by LC/UV/MS analysis; assay type: ADME, cell-based, Hepatocyte; method in brief: as §1
[17] = AUC (0 to 7 hrs) in overnight-fasted Wistar rat at 0.1 mg/kg, iv measured upto 7 hrs by quadrupole mass spectrometry coupled UFLC analysis; assay type: ADME, organism-based; parameters: route intravenous, dose 0.1 mg/kg, time <=7; conditions: in vivo; method in brief: as §3
[18] = Drug metabolism in human hepatocytes assessed as amide hydrolysis mediated HC-5 metabolite formation at 10 uM incubated upto 2 hrs by LC/UV/MS analysis; assay type: ADME, cell-based, Hepatocyte; method in brief: as §1

Sequence of Voltage-gated inwardly rectifying potassium channel KCNH2 (Q12809 whole entry): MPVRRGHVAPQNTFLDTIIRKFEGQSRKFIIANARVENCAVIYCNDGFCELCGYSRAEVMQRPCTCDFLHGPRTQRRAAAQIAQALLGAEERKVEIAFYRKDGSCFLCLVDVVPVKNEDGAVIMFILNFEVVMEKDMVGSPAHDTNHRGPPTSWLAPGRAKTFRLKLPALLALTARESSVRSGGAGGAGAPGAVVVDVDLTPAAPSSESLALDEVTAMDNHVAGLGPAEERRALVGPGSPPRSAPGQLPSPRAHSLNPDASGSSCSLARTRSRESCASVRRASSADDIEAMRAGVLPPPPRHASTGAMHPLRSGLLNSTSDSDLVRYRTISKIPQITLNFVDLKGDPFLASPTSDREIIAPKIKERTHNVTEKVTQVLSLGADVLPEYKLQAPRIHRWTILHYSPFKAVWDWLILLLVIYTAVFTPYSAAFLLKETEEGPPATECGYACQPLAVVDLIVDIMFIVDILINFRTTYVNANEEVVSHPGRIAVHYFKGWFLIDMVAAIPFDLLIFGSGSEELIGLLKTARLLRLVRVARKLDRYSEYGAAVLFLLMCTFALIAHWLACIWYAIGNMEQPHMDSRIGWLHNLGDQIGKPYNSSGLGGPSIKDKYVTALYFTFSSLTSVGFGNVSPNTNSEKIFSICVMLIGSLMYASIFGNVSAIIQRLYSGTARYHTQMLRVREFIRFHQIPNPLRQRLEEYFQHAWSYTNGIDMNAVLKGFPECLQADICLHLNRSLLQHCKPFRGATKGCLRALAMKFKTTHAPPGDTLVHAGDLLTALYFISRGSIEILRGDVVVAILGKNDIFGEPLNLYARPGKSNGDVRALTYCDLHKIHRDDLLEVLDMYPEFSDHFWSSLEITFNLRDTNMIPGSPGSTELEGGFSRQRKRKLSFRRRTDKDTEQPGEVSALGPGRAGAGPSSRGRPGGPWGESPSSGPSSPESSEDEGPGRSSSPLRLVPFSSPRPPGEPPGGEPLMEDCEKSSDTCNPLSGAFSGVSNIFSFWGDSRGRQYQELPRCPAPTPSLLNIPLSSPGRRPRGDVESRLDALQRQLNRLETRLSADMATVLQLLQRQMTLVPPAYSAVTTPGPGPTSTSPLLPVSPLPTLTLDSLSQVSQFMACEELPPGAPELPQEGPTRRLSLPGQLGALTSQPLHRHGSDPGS
Sequence of Cytochrome P450 2C9 (P11712 whole entry): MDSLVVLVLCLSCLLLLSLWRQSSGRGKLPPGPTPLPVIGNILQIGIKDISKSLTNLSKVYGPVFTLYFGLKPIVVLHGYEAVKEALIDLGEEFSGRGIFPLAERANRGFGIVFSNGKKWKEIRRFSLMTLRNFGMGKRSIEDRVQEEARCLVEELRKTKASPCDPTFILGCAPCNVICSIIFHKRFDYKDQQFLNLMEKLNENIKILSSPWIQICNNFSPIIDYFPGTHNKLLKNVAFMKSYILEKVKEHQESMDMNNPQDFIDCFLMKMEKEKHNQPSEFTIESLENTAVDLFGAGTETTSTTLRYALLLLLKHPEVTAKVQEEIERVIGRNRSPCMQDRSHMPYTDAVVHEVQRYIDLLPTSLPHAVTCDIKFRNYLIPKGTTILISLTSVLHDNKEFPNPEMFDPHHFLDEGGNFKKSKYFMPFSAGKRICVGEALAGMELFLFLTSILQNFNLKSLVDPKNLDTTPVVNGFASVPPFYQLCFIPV

**Q.** With COc1cccc2[nH]c(C(=O)N[C@@H](CC(C)C)C(=O)N[C@@H](C[C@@H]3CCNC3=O)C(=O)c3nc4ccccc4s3)cc12 as the compound, how does the Drug metabolism [1] read?
**A.** Metabolite_Detected

**Q.** And the Tmax [2]?
**A.** 0.35 h

**Q.** What about the MRT [3] of the same compound?
**A.** 13.2 h

**Q.** What about the Activity (SARS-CoV-2 [4]) of the same compound?
**A.** Active

**Q.** What about the clearance [5] of the same compound?
**A.** 107 mL/min/kg

**Q.** What about the AUC(0-t) [6] of the same compound?
**A.** 1.59 ng·h/mL

**Q.** And the “inhibition (INH)” value [7]?
**A.** Not Active

**Q.** And the “inhibition (INH)” value (Cytochrome P450 1A2)?
**A.** Active

**Q.** What about the fraction unbound at 6 h [8] of the same compound?
**A.** 0.01

**Q.** What about the “inhibition (INH)” value (Cytochrome P450 2C9) of the same compound?
**A.** Not Active

**Q.** What about the Ki [9] of the same compound?
**A.** 6.3 nM

**Q.** What about the Drug metabolism [10] of the same compound?
**A.** Metabolite_Detected

**Q.** What about the Drug metabolism [11] of the same compound?
**A.** Metabolite_Detected

**Q.** And the Activity (SARS-CoV-2 [12])?
**A.** Active

**Q.** What about the Cmax [13] of the same compound?
**A.** 1.08 ng/mL

**Q.** What about the Stability [14] of the same compound?
**A.** Stable

**Q.** And the AUC(0-inf) [15]?
**A.** 3.49 ng·h/mL

**Q.** What about the Drug metabolism [16] of the same compound?
**A.** Metabolite_Detected

**Q.** What about the AUC(0-t) [17] of the same compound?
**A.** 19.3 ng·h/mL

**Q.** What about the Drug metabolism [18] of the same compound?
**A.** Metabolite_Detected
